Here are results for 20 compounds from ChEMBL document CHEMBL3352304, “Synthesis and evaluation of 3-salicyloylpyridine derivatives as cytotoxic mitochondrial apoptosis inducers” (Bioorg Med Chem Lett, 2014).

Each structure is given as a SMILES string. Active and inactive are the calls of the source. The rule behind the calls is not given here.

One may read the IC50 as the concentration that gives 50% inhibition. High values mean lower potency, low ones higher potency.

Experiment [1] can be described thus: Cytotoxicity against human PC3 cells after 48 hrs by SRB assay. To be noted: PC-3, 48 h. The class given is functional, cell-based. (Sulforhodamine B stains cellular protein and so reports cell mass.)
For a further experiment, the system named is MCF7. In words: Cytotoxicity against human MCF7 cells after 48 hrs by SRB assay. To be noted: MCF7, 48 h. The class given is functional, cell-based.
Experiment [2] is described as follows: Cytotoxicity against human Hep cells after 48 hrs by SRB assay. The experiment is classed as functional, cell-based.
Experiment [3] can be described thus: Cytotoxicity against human IMR32 cells after 48 hrs by SRB assay. The class given is functional, cell-based. Particulars: IMR-32, 48 h.
Another experiment deals with HeLa. In words: Cytotoxicity against human HeLa cells after 48 hrs by SRB assay. The class given is functional, cell-based.
Experiment [4] deals with PC-3. Nature of the experiment: Reduction in mitochondrial membrane potential in human PC3 cells incubated for 12 hrs by rhodamine-123 dye based spectrofluorimetry. The experiment is classed as functional, cell-based. In a few lines: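 PC-3 cells (1 × 10⁶) in 24-well plates incubated with or without test compound at 1, 5 and 10 µM for 12 h at 37 °C, 5% CO₂, washed with PBS, then loaded with rhodamine-123 1 h in serum-free medium. Fluorescence read in a plate reader at excitation 480 nm / emission 530 nm; shown with SD.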

For experiment [5], the system named is PC-3. Nature of the experiment: Induction of apoptotic morphological changes in human PC3 cells assessed as increase in apoptotic bodies at cytotoxic IC50 level incubated for 12 hrs by DAPI staining based confocal laser microscopy. The experiment is classed as functional, cell-based. Put shortly: (§1)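 PC-3 cells (1 × 10⁶) in 1 ml medium in 24-well plates grown to confluence 24 h at 37 °C, 5% CO₂, then exposed to test compound at its IC₅₀ for 12 h; camptothecin 2 µM as positive control. Medium replaced with serum-free medium, cells stained with DAPI (10 mM) 1 h at 37 °C and imaged by laser scanning confocal fluorescence microscopy against untreated control.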

The subject of experiment [6] is PC-3. In words: Induction of intracellular ROS generation in human PC3 cells incubated for 12 hrs by DCFH-DA dye based spectrofluorimetry. The experiment is classed as functional, cell-based. Put shortly: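 PC-3 cells plated at 1 × 10⁶ cells/dish in 24-well plates, adhered 6 h, then grown with or without test compound at 5, 10 and 15 µM for 12 h; DCFH-DA added 30 min before end. Trypsinized plus floating cells collected, 1 × 10⁶ cells pelleted, resuspended in ice-cold PBS (1.0 ml) and intracellular peroxides measured by spectrofluorimetry.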

Experiment [7] relates to PC-3. Nature of the experiment: Induction of apoptotic morphological changes in human PC3 cells assessed as plasma membrane blebbing at cytotoxic IC50 level incubated for 12 hrs by DAPI staining based confocal laser microscopy. The class given is functional, cell-based. In a few lines: as §1
In experiment [8] the test system is PC-3. Nature of the experiment: Induction of apoptotic morphological changes in human PC3 cells assessed as cell surface smoothening at cytotoxic IC50 level incubated for 12 hrs by scanning electron microscopy. The class given is functional, cell-based. Put shortly:
(§2)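 PC-3 cells incubated with test compound at its IC₅₀ for 12 h, with 2 µM camptothecin as positive control and untreated cells as control; cell surface morphology examined by scanning electron microscopy.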

The subject of experiment [9] is PC-3. In words: Induction of apoptotic morphological changes in human PC3 cells assessed as cell size condensation at cytotoxic IC50 level incubated for 12 hrs by scanning electron microscopy. The class given is functional, cell-based. In a few lines:
as §2

In experiment [10] the test system is PC-3. In words: Induction of apoptotic morphological changes in human PC3 cells assessed as spherical cell shape changes at cytotoxic IC50 level incubated for 12 hrs by DAPI staining based confocal laser microscopy. The class given is functional. Put shortly:
as §1

In experiment [11] the test system is PC-3. In words: Induction of apoptotic morphological changes in human PC3 cells assessed as plasma membrane blebbing at cytotoxic IC50 level incubated for 12 hrs by scanning electron microscopy. The class given is functional, cell-based. Put shortly: as §2
Experiment [12] has as its system PC-3. Nature of the experiment: Induction of apoptosis in human PC3 cells at 2 uM incubated for 12 hrs by DAPI staining based confocal laser microscopy. The class given is functional, cell-based. In a few lines: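 PC-3 human prostate cancer cells (1 × 10⁶ in 1 ml medium) grown to confluence for 24 h at 37 °C, 5% CO₂, then exposed 12 h. Medium replaced with serum-free medium and cells stained with DAPI for 1 h at 37 °C. Nuclear and cell morphology imaged by laser scanning confocal fluorescence microscopy against untreated control cells.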

In the case of `C=CCOc1cc(Br)ccc1C(=O)c1cccnc1`, the IC50 in experiment [1] is over 100 µM; with MCF7, over 100 µM; in experiment [2] it was over 100 µM; in experiment [3], 98 µM; in the experiment on HeLa it was over 100 µM.

As for `O=C(c1cccnc1)c1cc(F)ccc1O`, the IC50 in [1] turned out to be 11.8 µM; in the experiment with MCF7 it was 27.8 µM; in experiment [2], 12 µM; in experiment [3] it was 6.21 µM; in the experiment with HeLa, 27 µM.

Take `C=CCOc1ccc(C)cc1C(=O)c1cccnc1`: the IC50 in experiment [1] worked out at 98 µM; in the experiment with MCF7, 84 µM; in experiment [2], 72 µM; in experiment [3], 87 µM; with HeLa it was 94 µM.

In the case of `CO[C@@]12[C@H](COC(N)=O)C3=C(C(=O)C(C)=C(N)C3=O)N1C[C@@H]1N[C@@H]12` [MITOMYCIN], the IC50 in experiment [1] amounted to 1.5 µM.

For `O=C(c1cccnc1)c1cc(Cl)cc(Cl)c1O`, the IC50 in experiment [1] was 28.7 µM; with MCF7, 29.6 µM; in experiment [2], 27 µM; in experiment [3], 28.8 µM; in the experiment with HeLa, over 100 µM.

`O=C(c1cccnc1)c1cccc(Cl)c1O`: the IC50 was 31.5 µM in experiment [1]; 26.7 µM in the experiment with MCF7; 28 µM in experiment [2]; 26 µM in experiment [3]; 21 µM in the experiment on HeLa.

In the case of `C=CCOc1ccc(Br)cc1C(=O)c1cccnc1`, the IC50 came to 59 µM in experiment [1]; 92 µM with MCF7; 78 µM in experiment [2]; 88 µM in experiment [3]; 96 µM in the experiment on HeLa.

As to `Cc1ccc(O)c(C(=O)c2cccnc2)c1`, the Activity result in the experiment with PC-3 [4] and in the experiment with PC-3 [6] was “Dose-dependent effect” each time. Besides, the IC50 in [1] worked out at 10 µM; in the experiment on MCF7, 8.04 µM; in [2], 11 µM; in experiment [3] it was 5.54 µM; with HeLa, 26 µM. Also, the result in the experiment on PC-3 [5], in the experiment on PC-3 [7], in the experiment with PC-3 [8], in the experiment with PC-3 [9], in the experiment with PC-3 [10] and in the experiment with PC-3 [11] was Active.

As to `C=CCOc1c(Cl)cc(Cl)cc1C(=O)c1cccnc1`, the IC50 is 96 µM in [1]; 85 µM with MCF7; over 100 µM in [2]; 52 µM in experiment [3]; 34 µM in the experiment on HeLa.

Consider `O=c1[nH]cc(F)c(=O)[nH]1` [FLUOROURACIL], for which the IC50 worked out at 0.5 µM in experiment [2] and 1.3 µM in experiment [3].

Take `C=CCOc1ccc(F)cc1C(=O)c1cccnc1`: the IC50 is over 100 µM in experiment [1]; over 100 µM with MCF7; over 100 µM in [2]; 91 µM in [3]; 93 µM with HeLa.

As for `O=C(c1cccnc1)c1cc(Br)ccc1O`, the IC50 was 60.2 µM in [1]; 53.5 µM in the experiment with MCF7; 29 µM in [2]; 23.4 µM in [3]; 29 µM with HeLa.

Consider `C=CCOc1ccccc1C(=O)c1cccnc1`, for which the 50% inhibitory concentration (IC50) was 55 µM in experiment [1]; over 100 µM with MCF7; over 100 µM in [2]; 44 µM in experiment [3]; over 100 µM in the experiment with HeLa.

On to `O=C(c1cccnc1)c1ccc(Br)cc1O`, for which the 50% inhibitory concentration (IC50) was 88.6 µM in experiment [1]; over 100 µM with MCF7; 85 µM in [2]; 89 µM in experiment [3]; 37 µM in the experiment with HeLa.

Consider `C=CCOc1ccc(Cl)cc1C(=O)c1cccnc1`, for which the IC50 was over 100 µM in experiment [1]; 54 µM with MCF7; over 100 µM in experiment [2]; 91 µM in experiment [3]; 75 µM in the experiment with HeLa.

With `O=C(c1cccnc1)c1ccccc1O`, the IC50 in [1] turned out to be 33.4 µM; with MCF7, 24.6 µM; in experiment [2] it was 31 µM; in experiment [3], 33.7 µM; with HeLa, 33 µM.

Regarding `O=C(c1cccnc1)c1cc(Cl)ccc1O`, the IC50 in experiment [1] was 24.8 µM; in the experiment on MCF7 it was 29 µM; in experiment [2], 27 µM; in experiment [3], 19.5 µM; in the experiment with HeLa, 24 µM.

As for `C=CCOc1c(Cl)cccc1C(=O)c1cccnc1`, the IC50 in experiment [1] is over 100 µM; in the experiment with MCF7, over 100 µM; in experiment [2], 92 µM; in experiment [3], 94 µM; with HeLa, 100 µM.

`CC[C@@]1(O)C(=O)OCc2c1cc1n(c2=O)Cc2cc3ccccc3nc2-1`: the outcome in the experiment with PC-3 [12] was Active.

The compound `CC(=O)O[C@H]1C(=O)[C@@]2(C)[C@H]([C@H](OC(=O)c3ccccc3)[C@]3(O)C[C@H](OC(=O)[C@H](O)[C@@H](NC(=O)c4ccccc4)c4ccccc4)C(C)=C1C3(C)C)[C@]1(OC(C)=O)CO[C@@H]1C[C@@H]2O` [PACLITAXEL] displayed an IC50 in the experiment with MCF7 of 0.2 µM.
